Bioassay records deposited in PubChem BioAssay by Sanford-Burnham Center for Chemical Genomics.
SENP8 block-1: blocks the human protease SENP8; inhibition, % at 10 µM; purified SENP8, Z-RLRGG-aminoluciferin cleavage, luminescence; 330,000 tested, 1.2% active; AID 2540; in the data active = inhibition above about 50%
SENP7 inh: blocks the human protease SENP7 | Q9BQF6 | recombinant SENP7, Z-RLRGG-aminoluciferin luminescence, 40 min | inhibition, % at 5 µM | 330,000 tested, 1.5% active | AID 434973;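 active = inhibition above about 50% at the single test dose, limit read from the data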;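 also: plate controls were DMSO with enzyme for no effect and no enzyme buffer wells for full effect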
Target sequence (Q9BQF6 706-1050 limits assumed): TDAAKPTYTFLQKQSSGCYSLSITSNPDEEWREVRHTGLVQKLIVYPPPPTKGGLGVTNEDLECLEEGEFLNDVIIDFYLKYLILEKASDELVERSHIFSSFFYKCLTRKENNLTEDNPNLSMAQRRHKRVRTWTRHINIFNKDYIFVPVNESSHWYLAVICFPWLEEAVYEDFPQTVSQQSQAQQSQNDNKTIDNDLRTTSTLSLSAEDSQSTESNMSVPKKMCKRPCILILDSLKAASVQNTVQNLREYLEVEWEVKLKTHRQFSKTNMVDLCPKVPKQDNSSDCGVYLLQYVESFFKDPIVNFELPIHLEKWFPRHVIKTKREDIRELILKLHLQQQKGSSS
SENP1 inh: inhibitors of human SENP1 SUMO protease catalytic domain; Q9P0U3; recombinant SENP1 catalytic domain, CyPet-SUMO1-YPet FRET cleavage; inhibition, % at 10 µM; 360,000 tested, 0.21% active; AID 624204;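 active = inhibition at least 30% at 10 µM, raw YFP signal under a set limit, fluorescence ratio 0.5 to 1.5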;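 also: 0% = enzyme with DMSO and 100% = no enzyme wells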
Target sequence (Q9P0U3 419-644 limits assumed): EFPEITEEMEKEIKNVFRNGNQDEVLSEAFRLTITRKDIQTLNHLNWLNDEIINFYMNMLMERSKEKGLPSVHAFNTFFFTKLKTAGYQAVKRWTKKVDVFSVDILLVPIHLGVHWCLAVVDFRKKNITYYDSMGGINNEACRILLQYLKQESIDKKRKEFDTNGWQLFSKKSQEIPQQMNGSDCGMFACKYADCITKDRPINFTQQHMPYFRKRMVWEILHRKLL
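Assay system – human recombinant His6-tagged SENP1 catalytic domain enzyme · Input – SENP1 enzyme, 20 pM final · Buffer or medium – Tris pH 8 buffer plus EDTA, NaCl, BME, BSA, NP40, catalase · Schedule – 50 min reaction at room temperature · Technique – FRET read of cyan and yellow fluorescence · Control set – no-enzyme wells low, DMSO-plus-enzyme wells high control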
SENP6 inh: inhibitors of human SENP6 protease; Q9GZR1; Recombinant SENP6 catalytic domain, aminoluciferin luminescence; inhibition, % at 10 µM; 330,000 tested, 1.8% active; AID 2599;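 active = inhibition above about 50% at the single tested dose, limit read from the data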;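 also: plate controls were DMSO wells with enzyme for no effect and DMSO wells lacking enzyme for full effect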
NRP1-CendR mod: NRP-1/CendR interaction modulation; FAM-RPARPAR peptide binding to NRP-1, fluorescence polarization; inhibition, % at 25 µM; 360,000 tested, 0.85% active; AID 602438;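 active = inhibition or corrected inhibition above about 18%, plus a signal ratio from 0.5 to 1.5, limit read from the data, passing the limit was not always enough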
SENP8 block-2: SENP8 (human) protease inhibition | Q96LD8 | inhibition, % at 20 µM | AID 602440 | recombinant SENP8, Nedd8 substrate fluorescence | 360,000 tested, 0.64% active; in the data active = inhibition mostly above about 40%, no sharp cut-off; inactive = mostly below about 27%
* = called active by the depositor. Hits are enriched below; roughly 3.3% of the tested compounds scored in any of these assays.

What do the screens show for `Oc1cc(Nc2ccccc2)cc2cccnc12`?
SENP8 block-1: -3; SENP7 inh: -4; SENP1 inh: 2; SENP6 inh: 23; NRP1-CendR mod: -4; SENP8 block-2: -22

How did COCc1nnc(NC(=O)COc2ccc3c(c2)OCO3)s1 do in these assays?
SENP8 block-1: 0; SENP7 inh: -6; SENP1 inh: 4; SENP6 inh: -33; NRP1-CendR mod: 4; SENP8 block-2: 9

How did Cc1cc(C(=O)CN2C(=O)C3CC=CCC3C2=O)c(C)n1-c1ccccc1 (stereo unspecified) do in these assays?
SENP8 block-1: -3; SENP7 inh: -1; SENP1 inh: -1; SENP6 inh: 9; NRP1-CendR mod: 29*; SENP8 block-2: 25

How did Nc1[nH]n(-c2ccccc2)c(=O)c1N=Nc1ccc2ncsc2c1 do in these assays?
SENP8 block-1: -1; SENP7 inh: -6; SENP1 inh: 5; SENP6 inh: 11; NRP1-CendR mod: -6; SENP8 block-2: 56*

What do the screens show for `Cc1cccc(CSc2nc3c(cc2C#N)CCC3)c1`?
SENP8 block-1: -5; SENP7 inh: -10; SENP1 inh: 1; SENP6 inh: -5; NRP1-CendR mod: 7; SENP8 block-2: 4

What do the screens show for `COC(=O)c1ccc(N2CCOCC2)c(NC(=O)c2cccnc2)c1`?
SENP8 block-1: 0; SENP7 inh: 2; SENP1 inh: 1; SENP6 inh: -5; NRP1-CendR mod: 26*; SENP8 block-2: -1

How did COc1ccncc1-c1csc(C(O)c2ccccc2)n1 (stereo unspecified) do in these assays?
SENP1 inh: 3; NRP1-CendR mod: 23*; SENP8 block-2: 12

How did Cc1ccc(S(=O)(=O)N2C[C@H]3C(=O)C[C@@H]4C(=O)N(c5ccccc5)C(=O)[C@@H]4[C@@H]3C[C@H]2c2cccc(Cl)c2)cc1 do in these assays?
SENP1 inh: -8; NRP1-CendR mod: -2; SENP8 block-2: 0

Results for CCCNC(=O)C1(C)CCN(Cc2cc(C(F)(F)F)ccc2Cl)C1 (stereo unspecified) ?
SENP1 inh: -1; NRP1-CendR mod: 22*; SENP8 block-2: 2

Results for CCOc1ccccc1OCCCC(=O)N1CCN(S(=O)(=O)c2ccc(C)cc2C)CC1 ?
SENP8 block-1: 3; SENP7 inh: -1; SENP1 inh: -3; SENP6 inh: -12; NRP1-CendR mod: 9; SENP8 block-2: 16

How did CN1CCCc2cc3c(C(F)(F)F)cc(=O)oc3nc21 do in these assays?
SENP8 block-1: 0; SENP7 inh: 6; SENP1 inh: -17; SENP6 inh: -11; NRP1-CendR mod: 38*; SENP8 block-2: -477

Results for CSCCC(NC(=O)c1ccco1)C(=O)N1CCN(C(c2ccccc2)c2ccccc2)CC1 (stereo unspecified) ?
SENP8 block-1: -6; SENP7 inh: 14; SENP1 inh: -3; SENP6 inh: -24; NRP1-CendR mod: -11; SENP8 block-2: 7

How did CC[C@@]1(C(=O)OC)N[C@H](CN(C)C(=O)Nc2ccc(OC)cc2)[C@@H]2C(=O)N(C)C(=O)[C@@H]21 do in these assays?
SENP8 block-1: 7; SENP7 inh: 9; SENP1 inh: 0; SENP6 inh: 0; NRP1-CendR mod: 7; SENP8 block-2: 6

What do the screens show for `Cc1cccc(-c2noc(CSc3ccccc3)n2)c1`?
SENP8 block-1: -12; SENP7 inh: 12; SENP1 inh: 0; SENP6 inh: 25; NRP1-CendR mod: 31*; SENP8 block-2: 8

How did COc1ccc(-c2cn3nc(C)c(C)nc3n2)cc1OC do in these assays?
SENP8 block-1: 1; SENP7 inh: 4; SENP1 inh: -21; SENP6 inh: 1; NRP1-CendR mod: -35; SENP8 block-2: -164

Results for CC(C)(C)OC(=O)N1CCC(NC(=O)c2[nH]cnc2C(=O)Nc2ccccc2F)CC1 ?
SENP1 inh: -1; NRP1-CendR mod: -5; SENP8 block-2: 1

Results for O=C(N/N=C/c1cccs1)c1cnccn1 ?
SENP8 block-1: -4; SENP7 inh: 7; SENP1 inh: 1; SENP6 inh: 5; NRP1-CendR mod: -6; SENP8 block-2: 24

What do the screens show for `O=C(NCCO)c1ccc2nc(-c3ccco3)c(-c3ccco3)nc2c1`?
SENP8 block-1: 37; SENP7 inh: 23; SENP1 inh: -29; SENP6 inh: 56*; NRP1-CendR mod: 12; SENP8 block-2: -192

Results for CO[C@H]1CN(C)C(=O)c2cc(NC(=O)C3CCOCC3)ccc2OC[C@H](C)N(Cc2nccs2)C[C@H]1C ?
SENP1 inh: 3; NRP1-CendR mod: 7; SENP8 block-2: 15

How did CC(=O)NC(C)(c1ccccc1)c1nc(-c2ccc(S(C)(=O)=O)cc2)cs1 (stereo unspecified) do in these assays?
SENP1 inh: 2; NRP1-CendR mod: 14; SENP8 block-2: 15

Results for Cc1ccc(Nc2cc(C)nc3ccc(C)cc23)cc1 ?
SENP8 block-1: -8; SENP7 inh: -7; SENP1 inh: -4; SENP6 inh: -3; NRP1-CendR mod: 21*; SENP8 block-2: -67

Results for COc1cc(C2Nc3cccc4cccc(c34)N2)cc(OC)c1O ?
SENP8 block-1: 8; SENP7 inh: 98*; SENP1 inh: -7; SENP6 inh: 19; NRP1-CendR mod: 10; SENP8 block-2: 58*

Results for COc1ccccc1NC(=O)/C(=C\c1cccnc1)NC(=O)c1ccc(C)cc1 ?
SENP8 block-1: 3; SENP7 inh: -1; SENP1 inh: -2; SENP6 inh: -3; NRP1-CendR mod: -1; SENP8 block-2: 10

What do the screens show for `O=C(/C=C/Nc1ccccc1F)c1ccc(Br)cc1`?
SENP1 inh: -43; NRP1-CendR mod: 6; SENP8 block-2: -51

What do the screens show for `CC(=O)C1=CCC(c2ccccc2)N(S(=O)(=O)c2ccccc2C)C1` (stereo unspecified)?
SENP1 inh: -1; NRP1-CendR mod: 0; SENP8 block-2: 14

Results for CC(C)(C)n1nc(-c2ccc(F)cc2)c2c(N)ncnc21 ?
SENP8 block-1: 4; SENP7 inh: 6; SENP1 inh: -1; SENP6 inh: -8; NRP1-CendR mod: 67*; SENP8 block-2: 24

Results for CCCC(=O)NC(c1cccs1)c1cc([N+](=O)[O-])c2cccnc2c1O (stereo unspecified) ?
SENP1 inh: -4; NRP1-CendR mod: 11; SENP8 block-2: 52*

Results for Cc1cccc(C(O)c2ncc(-c3ccccc3F)[nH]2)c1C (stereo unspecified) ?
SENP1 inh: -1; NRP1-CendR mod: 30*; SENP8 block-2: 18

Results for O=C(O)C1=C(C(=O)Nc2ccc(F)c(Cl)c2)CCCC1 ?
SENP8 block-1: 2; SENP7 inh: 4; SENP1 inh: 0; SENP6 inh: -5; NRP1-CendR mod: 6; SENP8 block-2: 14

How did O=[N+]([O-])c1ccc(-n2nnnc2CN2CCCCC2)cc1 do in these assays?
SENP8 block-1: 3; SENP7 inh: 1; SENP1 inh: 0; SENP6 inh: 1; NRP1-CendR mod: 24*; SENP8 block-2: 17
